The text below walks through data of ChEMBL document CHEMBL1159128, “Structure-activity relationship of C5-curcuminoids and synthesis of their molecular probes thereof” (2010).

A word on the GI50: it is the concentration that inhibits growth by half.

For one assay, the system named is DLD-1. Description: Cytotoxicity against human DLD1 cells. It is filed as functional.
Conditions: not given
The compound `COc1ccc(/C=C/C(=O)/C=C/c2ccc(OC)c(OC)c2)cc1OC` gave a GI50 of 2000 nM. This counts as single-digit micromolar.
Still for that read-out and setting: then `COc1cc(/C=C/C(=O)CC(=O)/C=C/c2ccc(O)c(OC)c2)ccc1O` [CURCUMIN], with 8000 nM; and `O=C(/C=C/c1ccc2c(c1)OCO2)/C=C/c1ccc2c(c1)OCO2`, with over 50000 nM.

Another assay concerns HCT-116. Description: Growth inhibition of human HCT116 cells after 48 hrs by MTS assay. Conditions: HCT-116, 48 h. It is filed as functional. The method in brief: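 Vehicle controls received 1% DMSO alone. Growth in treated wells was expressed as a percentage of this control and plotted against concentration, and the mean growth-inhibitory concentration (GI50) was read from the curve.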
(Tetrazolium dyes change colour on reduction, which living cells bring about.)
As to `COc1ccc(/C=C/C(=O)/C=C/c2ccc(OC)c(OC)c2)cc1OC`, halving of growth (GI50) required 1500 nM.
On the same count and under the same terms, with `COc1cc(/C=C/C(=O)/C=C/c2cc(OC)c(OCc3cn(CCCCCCCCCO)nn3)c(OC)c2)cc(OC)c1OC` the figure was 800 nM; with `COCOc1cccc(/C=C/C(=O)/C=C/c2cc(OC)c(OC)c(OC)c2)c1`, 4000 nM; with `COc1ccc(/C=C/C(=O)/C=C/c2cc(OC)c(OC)c(OC)c2)cc1`, 3000 nM.
On to `COc1ccc(/C=C/C(=O)/C=C/c2ccc(OC)c(O)c2)cc1O`, for which it took 800 nM to inhibit growth by half (GI50).
As to `O=C(/C=C/c1cc(O)cc(O)c1)/C=C/c1cc(O)cc(O)c1`, it took 1500 nM to inhibit growth by half (GI50).
The same measure, in the same setting: then `COc1ccc(CCC(=O)CCc2ccc(OC)c(OC)c2)cc1OC`, with over 50000 nM; and `COc1cc(/C=C/C(=O)/C=C/c2cccc(OC(=O)C34CC5CC(CC(C5)C3)C4)c2)cc(OC)c1OC`, with 7600 nM.
Still for that read-out and setting: with `COc1cc(/C=C/C(=O)/C=C/c2cc(OC)c(OCCO)c(OC)c2)cc(OC)c1OC` the figure was 1700 nM; with `COc1ccc(/C=C/C(=O)/C=C/c2ccc(OC)cc2OC)c(OC)c1`, over 50000 nM.
For `COc1ccc(/C=C/C(=O)/C=C/c2ccc(OC)c(OC)c2)cc1`, growth was halved (GI50) at 4000 nM.
On the same count and under the same terms, then `COc1cc(/C=C/C(=O)/C=C/c2cc(OC)c(OCc3cn(CCCCCCCCCCNC(=O)OC(C)(C)C)nn3)c(OC)c2)cc(OC)c1OC`, with 800 nM.
On the same count and under the same terms, with `COc1cc(/C=C/C(=O)/C=C/c2cc(OC)c(OC)c(OC)c2)cc(OC)c1OC` the figure was 300 nM; with `COc1ccc(/C=C2\CCC/C(=C\c3ccc(OC)c(OC)c3)C2=O)cc1OC`, over 50000 nM.
On the same count and under the same terms, then `COc1cc(/C=C/C(=O)/C=C/c2cc(OC)cc(OC)c2)cc(OC)c1`, with 2000 nM.
In the case of `C#CCOc1c(OC)cc(/C=C/C(=O)/C=C/c2cc(OC)c(OCOC)c(OC)c2)cc1OC`, halving of growth (GI50) required 2400 nM.
`COc1cc(OC)c(/C=C/C(=O)/C=C/c2c(OC)cc(OC)cc2OC)c(OC)c1`: halving of growth (GI50) required 2300 nM.
As to `COc1cc(/C=C/C(=O)/C=C/c2cc(OC)c(OCc3cn(Cc4ccc(OC5CCCCO5)cc4)nn3)c(OC)c2)cc(OC)c1OC` (configuration not stated), it took 300 nM to inhibit growth by half (GI50). This GI50 lies about 7.7-fold lower than the previous one.
On the same count and under the same terms, then `COc1cc(OC)c(OC)c(OC)c1/C=C/C(=O)/C=C/c1c(OC)cc(OC)c(OC)c1OC`, with over 50000 nM.
Turning to `COCOc1c(OC)cc(/C=C/C(=O)/C=C/c2cc(OC)c(OCOC)c(OC)c2)cc1OC`, the GI50 came out at 300 nM. In other words, the sub-micromolar range.
The same measure, in the same setting: then `COc1cc(/C=C/C(=O)/C=C/c2cc(OC)c(OCCN=[N+]=[N-])c(OC)c2)cc(OC)c1OCCN=[N+]=[N-]`, with 7600 nM.
The compound `COc1cc(/C=C/C(=O)/C=C/c2ccc(O)c(OC)c2)ccc1O` registered a GI50 of 15000 nM.
Consider `COc1cc(/C=C/C(=O)/C=C/c2cc(OC)c(O)c(OC)c2)cc(OC)c1O`, for which the GI50 stood at 800 nM.
On the same count and under the same terms, then `COc1ccc(CCC(O)CCc2ccc(OC)c(OC)c2)cc1OC`, with over 50000 nM.
The same measure, in the same setting: then `COc1cc(/C=C/C(=O)/C=C/c2cc(OC)c(OCC(=O)O)c(OC)c2)cc(OC)c1OC`, with 38000 nM; and `COc1ccc(/C=C/C(=O)c2ccc(OC)c(OC)c2)cc1OC`, with 7000 nM.
On the same count and under the same terms, with `C=C1CC2CC(C1)/C(=C\c1ccc(OC)c(OC)c1)C(=O)/C2=C/c1ccc(OC)c(OC)c1` the figure was over 50000 nM; with `COc1ccc(/C=C/C(=O)/C=C/c2cc(OC)c(OC)c(OC)c2)cc1OC`, 400 nM; with `COc1ccccc1/C=C/C(=O)/C=C/c1ccccc1OC`, 4000 nM.
In turn, `COc1cccc(/C=C/C(=O)/C=C/c2cc(OC)c(OC)c(OC)c2)c1` showed a 50% growth inhibitory concentration (GI50) of 6900 nM.
Turning to `COc1ccc(OC)c(OC)c1/C=C/C(=O)/C=C/c1c(OC)ccc(OC)c1OC`, the concentration for 50% growth inhibition (GI50) came to 2300 nM.
As to `COc1cc(/C=C/C(=O)/C=C/c2cccc(Cl)c2)cc(OC)c1OC`, the GI50 was 17000 nM.
The same measure, in the same setting: with `COc1ccc(OC)c(/C=C/C(=O)/C=C/c2cc(OC)ccc2OC)c1` the figure was 8100 nM; with `COc1cc(/C=C/C(=O)/C=C/c2cccc(C#Cc3ccccc3)c2)cc(OC)c1OC`, 8100 nM.
Still for that read-out and setting: then `COc1cc(/C=C/C(=O)/C=C/c2cc(OC)c(OCCO)c(OC)c2)cc(OC)c1OCCO`, with 500 nM; and `COc1cc(/C=C/C(=O)/C=C/c2cccc(OC(c3ccccc3)(c3ccccc3)c3ccccc3)c2)cc(OC)c1OC`, with 8500 nM; and `COc1ccc(/C=C/C(=O)CCc2ccc(OC)c(OC)c2)cc1OC`, with over 50000 nM.
`COc1cc(/C=C/C(=O)/C=C/c2cccc(OS(=O)(=O)C(F)(F)F)c2)cc(OC)c1OC`: the 50% growth inhibitory concentration (GI50) was 2400 nM.
As to `COc1ccc(/C=C/C(/C=C/c2ccc(OC)c(OC)c2)=NO)cc1OC`, the GI50 is over 50000 nM.
`COc1cc(/C=C/C(=O)/C=C/c2cc(OC)c(OCc3cn(CCCCCCCCCOC(=O)CCC4=[N+]5C(=Cc6c(C)cc(C)n6[B-]5(F)F)C=C4)nn3)c(OC)c2)cc(OC)c1OC` displayed a GI50 of 15000 nM.
Regarding `CCOC(C)Oc1cccc(/C=C/C(=O)/C=C/c2cc(OC)c(OC)c(OC)c2)c1` (configuration not stated), halving of growth (GI50) required 1400 nM. Compared with the last compound, the GI50 is about 11-fold lower.
Still for that read-out and setting: then `COc1cc(/C=C/C(=O)/C=C/c2ccccc2)cc(OC)c1OC`, with 4400 nM; and `COc1ccc(/C=C/C(=O)/C=C/c2ccc(OC)cc2)cc1`, with 9000 nM.
The same measure, in the same setting: then `COc1cccc(/C=C/C(=O)/C=C/c2cccc(OC)c2)c1`, with 9100 nM.
On the same count and under the same terms, then `COc1cc(/C=C/C(=O)/C=C/c2cc(OC)c(OCCN=[N+]=[N-])c(OC)c2)cc(OC)c1OC`, with 9700 nM; and `CCOC(C)Oc1c(OC)cc(/C=C/C(=O)/C=C/c2cc(OC)c(OC)c(OC)c2)cc1OC` (configuration not stated), with 1500 nM.
Compound `COc1ccc(/C=C/C(=O)/C=C/c2ccc(OC)c(OC)c2)cc1O` came in with a GI50 of 1500 nM. That is a single-digit micromolar value.
Consider `COc1cccc(/C=C/C(=O)/C=C/c2cccc(OC)c2OC)c1OC`, for which the GI50 was 1300 nM.
On the same count and under the same terms, with `COc1cc(/C=C/C(=O)/C=C/c2ccc(OC)c(OC)c2)ccc1O` the figure was 700 nM; with `COC(=O)COc1c(OC)cc(/C=C/C(=O)/C=C/c2cc(OC)c(OC)c(OC)c2)cc1OC`, 7000 nM; with `COc1cc(/C=C/C(=O)/C=C/c2ccc(OC)c(OC)c2OC)cc(OC)c1OC`, 1900 nM.
On the same count and under the same terms, with `COc1ccc(/C=C/C(=O)/C=C(O)/C=C/c2ccc(OC)c(OC)c2)cc1OC` the figure was 2000 nM; with `COc1cc(/C=C/C(=O)/C=C/c2cccc(O)c2)cc(OC)c1OC`, 900 nM; with `CCCSC(CC(=O)/C=C/c1ccc(OC)c(OC)c1)c1ccc(OC)c(OC)c1` (configuration not stated), 22000 nM.
Regarding `COc1cccc(OC)c1/C=C/C(=O)/C=C/c1c(OC)cccc1OC`, the GI50 worked out at 9000 nM.
As for `COc1cc(OC)c(OC)cc1/C=C/C(=O)/C=C/c1cc(OC)c(OC)c(OC)c1`, the GI50 amounted to 3300 nM. This GI50 is about 2.7-fold lower than that of the compound before.
Still for that read-out and setting: then `COCOc1ccc(/C=C/C(=O)/C=C/c2ccc(OCOC)c(OCOC)c2)cc1OCOC`, with 800 nM.
As for `COc1cc(OC)c(OC)cc1/C=C/C(=O)/C=C/c1cc(OC)c(OC)cc1OC`, the concentration for 50% growth inhibition (GI50) is 2000 nM.
As for `C#CCOc1c(OC)cc(/C=C/C(=O)/C=C/c2cc(OC)c(OC)c(OC)c2)cc1OC`, the GI50 was found to be 1800 nM.
With `COc1cc(/C=C/C(=O)/C=C/c2cc(OC)c(OCc3cn(CCCCCCCCCCOC(=O)CSCc4c(C)n5c(C)c(C)c(=O)n5c4=O)nn3)c(OC)c2)cc(OC)c1OC`, growth was halved (GI50) at 2600 nM. The GI50 values of the last two compounds are within 1.5-fold of each other.
On the same count and under the same terms, then `C#CCOc1c(OC)cc(/C=C/C(=O)/C=C/c2cc(OC)c(OCC#C)c(OC)c2)cc1OC`, with 300 nM; and `COc1ccc(/C=C/C(=O)/C=C/c2ccc(OC)c(OC)c2OC)c(OC)c1OC`, with 3500 nM.
Turning to `CCCCCCCCCCCCCCOc1cccc(/C=C/C(=O)/C=C/c2cc(OC)c(OC)c(OC)c2)c1`, the GI50 was over 50000 nM.
`COc1cc(/C=C/C(=O)/C=C/c2cc(OC)c(OC)c(OC)c2)cc(OC)c1O` had a GI50 of 800 nM.
